# Measured values from ChEMBL document CHEMBL5058577, “EUbOPEN Chemogenomics Library 2 (Multiplex)” (2022).
# Tested on: U2OS
# Assay: Multiplex assay against U2OS
# Assay type: toxicity, cell-based
# Settings: human
# How it was run: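 Values for tubulin, mitochondrial-mass and membrane-permeability phenotypes are per cents of cells with healthy nuclei. These cells were identified by CellPathfinder machine-learning gating of live cells that had been stained at seeding with Hoechst33342, BioTracker Green Microtubule Cytoskeleton Dye, MitoTracker Red and Annexin V Alexa Fluor 680 and imaged on a CQ1 microscope at 37°C and 5% CO2 after compound addition. The gating first set Hoechst high-intensity objects apart from normal cells, then split normal cells into healthy, pyknosed or fragmented nuclei, and pyknosed cells into mitotic or apoptotic.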
# [1] = 12 h, 1 µM, compound concentration 1 uM, replicate 1
# [2] = 12 h, 1 µM, compound concentration 1 uM, replicate 2
# [3] = 12 h, 10 µM, compound concentration 10 uM, replicate 1
# [4] = 12 h, 10 µM, compound concentration 10 uM, replicate 2
# [5] = 24 h, 1 µM, compound concentration 1 uM, replicate 1
# [6] = 24 h, 1 µM, compound concentration 1 uM, replicate 2
# [7] = 24 h, 10 µM, compound concentration 10 uM, replicate 1
# [8] = 24 h, 10 µM, compound concentration 10 uM, replicate 2
# [9] = 48 h, 1 µM, compound concentration 1 uM, replicate 1
# [10] = 48 h, 1 µM, compound concentration 1 uM, replicate 2
# [11] = 48 h, 10 µM, compound concentration 10 uM, replicate 1
# [12] = 48 h, 10 µM, compound concentration 10 uM, replicate 2
smiles,measurement,setting,value
O=c1nc2[nH]c3ccccc3nc-2c(=O)[nH]1 [ALLOXAZINE],Population Apoptotic (%),[1],70%
same,Population Fragmented Nuclei (%),[1],25%
same,Population Healthy Nuclei (%),[1],61%
same,Population Hoechst High Intensity Objects (%),[1],2%
same,Population Membrane Permeable-Phenotype (%),[1],5%
same,Population Mitochondria Different-Phenotype (%),[1],0%
same,Population Mitotic Cells (%),[1],29%
same,Population Normal (%),[1],97%
same,Population Pyknosed Nuclei (%),[1],12%
same,Population Tubulin-Different-Phenotype (%),[1],3%
same,Total Cell Count,[1],195
same,Population Apoptotic (%),[2],75%
same,Population Fragmented Nuclei (%),[2],15%
same,Population Healthy Nuclei (%),[2],74%
same,Population Mitochondria Different-Phenotype (%),[2],5%
same,Population Mitotic Cells (%),[2],25%
same,Population Pyknosed Nuclei (%),[2],10%
same,Total Cell Count,[2],122
same,Population Apoptotic (%),[3],86%
same,Population Fragmented Nuclei (%),[3],33%
same,Population Healthy Nuclei (%),[3],59%
same,Population Hoechst High Intensity Objects (%),[3],0%
same,Population Membrane Permeable-Phenotype (%),[3],7%
same,Population Mitochondria Different-Phenotype (%),[3],0%
same,Population Mitotic Cells (%),[3],13%
same,Population Normal (%),[3],99%
same,Population Pyknosed Nuclei (%),[3],7%
same,Population Tubulin-Different-Phenotype (%),[3],1%
same,Total Cell Count,[3],212
same,Population Apoptotic (%),[4],88%
same,Population Fragmented Nuclei (%),[4],13%
same,Population Healthy Nuclei (%),[4],78%
same,Population Hoechst High Intensity Objects (%),[4],1%
same,Population Mitochondria Different-Phenotype (%),[4],5%
same,Population Mitotic Cells (%),[4],11%
same,Population Normal (%),[4],98%
same,Population Tubulin-Different-Phenotype (%),[4],3%
same,Total Cell Count,[4],119
same,Population Apoptotic (%),[5],73%
same,Population Fragmented Nuclei (%),[5],24%
same,Population Healthy Nuclei (%),[5],66%
same,Population Hoechst High Intensity Objects (%),[5],1%
same,Population Membrane Permeable-Phenotype (%),[5],4%
same,Population Mitochondria Different-Phenotype (%),[5],1%
same,Population Mitotic Cells (%),[5],26%
same,Population Normal (%),[5],98%
same,Population Pyknosed Nuclei (%),[5],8%
same,Population Tubulin-Different-Phenotype (%),[5],2%
same,Total Cell Count,[5],261
same,Population Apoptotic (%),[6],57%
same,Population Fragmented Nuclei (%),[6],16%
same,Population Healthy Nuclei (%),[6],74%
same,Population Hoechst High Intensity Objects (%),[6],2%
same,Population Membrane Permeable-Phenotype (%),[6],5%
same,Population Mitochondria Different-Phenotype (%),[6],5%
same,Population Mitotic Cells (%),[6],42%
same,Population Normal (%),[6],97%
same,Population Pyknosed Nuclei (%),[6],9%
same,Total Cell Count,[6],146
same,Population Apoptotic (%),[7],78%
same,Population Fragmented Nuclei (%),[7],30%
same,Population Healthy Nuclei (%),[7],61%
same,Population Hoechst High Intensity Objects (%),[7],0%
same,Population Membrane Permeable-Phenotype (%),[7],8%
same,Population Mitochondria Different-Phenotype (%),[7],2%
same,Population Mitotic Cells (%),[7],21%
same,Population Normal (%),[7],99%
same,Population Pyknosed Nuclei (%),[7],8%
same,Population Tubulin-Different-Phenotype (%),[7],2%
same,Total Cell Count,[7],237
same,Population Apoptotic (%),[8],75%
same,Population Fragmented Nuclei (%),[8],16%
same,Population Healthy Nuclei (%),[8],80%
same,Population Hoechst High Intensity Objects (%),[8],2%
same,Population Membrane Permeable-Phenotype (%),[8],5%
same,Population Mitochondria Different-Phenotype (%),[8],4%
same,Population Mitotic Cells (%),[8],25%
same,Population Normal (%),[8],97%
same,Population Pyknosed Nuclei (%),[8],2%
same,Population Tubulin-Different-Phenotype (%),[8],3%
same,Total Cell Count,[8],148
same,Population Apoptotic (%),[9],84%
same,Population Fragmented Nuclei (%),[9],19%
same,Population Healthy Nuclei (%),[9],71%
same,Population Hoechst High Intensity Objects (%),[9],1%
same,Population Membrane Permeable-Phenotype (%),[9],1%
same,Population Mitochondria Different-Phenotype (%),[9],1%
same,Population Mitotic Cells (%),[9],15%
same,Population Normal (%),[9],98%
same,Population Pyknosed Nuclei (%),[9],9%
same,Population Tubulin-Different-Phenotype (%),[9],1%
same,Total Cell Count,[9],362
same,Population Apoptotic (%),[10],76%
same,Population Fragmented Nuclei (%),[10],18%
same,Population Healthy Nuclei (%),[10],72%
same,Population Hoechst High Intensity Objects (%),[10],6%
same,Population Membrane Permeable-Phenotype (%),[10],4%
same,Population Mitochondria Different-Phenotype (%),[10],2%
same,Population Mitotic Cells (%),[10],23%
same,Population Normal (%),[10],93%
same,Population Pyknosed Nuclei (%),[10],8%
same,Population Tubulin-Different-Phenotype (%),[10],2%
same,Total Cell Count,[10],207
same,Population Apoptotic (%),[11],90%
same,Population Fragmented Nuclei (%),[11],26%
same,Population Healthy Nuclei (%),[11],66%
same,Population Hoechst High Intensity Objects (%),[11],1%
same,Population Membrane Permeable-Phenotype (%),[11],5%
same,Population Mitochondria Different-Phenotype (%),[11],1%
same,Population Mitotic Cells (%),[11],9%
same,Population Normal (%),[11],98%
same,Population Pyknosed Nuclei (%),[11],6%
same,Population Tubulin-Different-Phenotype (%),[11],2%
same,Total Cell Count,[11],321
same,Population Apoptotic (%),[12],76%
same,Population Fragmented Nuclei (%),[12],12%
same,Population Healthy Nuclei (%),[12],79%
same,Population Membrane Permeable-Phenotype (%),[12],3%
same,Population Mitotic Cells (%),[12],23%
same,Population Pyknosed Nuclei (%),[12],8%
same,Total Cell Count,[12],210
